Calls of active or inactive are those of the source. The calls are words filed in the database; no cut-off is given here.

Assay [1] deals with Neisseria meningitidis. Description: Inhibition of Neisseria meningitidis alpha-1,4-galactosyltransferase assessed as consumption of donor UDP-Gal by measuring turnover rate at 0.1 to 50 uM using lactose as substrate preincubated for 30 mins followed by lactose and UDP-Gal addition measured after 20 mins by malachite green dye-based assay relative to total UDP-Gal used.
Assay [2] concerns Neisseria meningitidis. Description: Inhibition of Neisseria meningitidis alpha-1,4-galactosyltransferase assessed as consumption of donor UDP-Gal by measuring turnover rate at 0.1 to 50 uM using lactose as substrate preincubated for 5 mins followed by lactose and UDP-Gal addition measured after 20 mins by malachite green dye-based assay relative to total UDP-Gal used.
For assay [3], the system named is Neisseria meningitidis. Nature of the assay: Inhibition of Neisseria meningitidis alpha-1,4-galactosyltransferase assessed as as consumption of donor UDP-Gal by measuring turnover rate at 0.1 to 50 uM using lactose as substrate preincubated for 20 mins followed by lactose and UDP-Gal addition measured after 20 mins by malachite green dye-based assay relative to total UDP-Gal used.

Assay [4] concerns Neisseria meningitidis. Description: Inhibition of Neisseria meningitidis alpha-1,4-galactosyltransferase assessed as consumption of donor UDP-Gal by measuring turnover rate at 0.1 to 50 uM using lactose as substrate in presence of UDP-Gal measured after 20 min by malachite green dye-based assay relative to total UDP-Gal used. An outline of the steps:
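No pre-incubation: DTT-activated LgtC with MnCl2 5 mM, CIP 10 U/mL, egg-white lysozyme 1 mg/mL, 0.01% Triton, 13 mM HEPES pH 7.0, lactose 2 mM, inhibitor in DMSO (10% final); started with UDP-Gal 28 µM, 20 min at 30 °C, 20-50% donor turnover. Malachite green read at 620 nm against a UDP calibration curve, background without acceptor subtracted, % of assay window; triplicate minimum; IC50 from sigmoidal fit.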

The subject of assay [5] is Neisseria meningitidis. Nature of the assay: Inhibition of Neisseria meningitidis alpha-1,4-galactosyltransferase assessed as consumption of donor UDP-Gal by measuring turnover rate at 0.1 to 50 uM using lactose as substrate preincubated for 60 mins followed by lactose and UDP-Gal addition measured after 20 mins by malachite green dye-based assay relative to total UDP-Gal used.

Assay [6] relates to Neisseria meningitidis. Nature of the assay: Binding affinity to Neisseria meningitidis alpha-1,4-galactosyltransferase assessed as covalent adduct formation at 50 uM by mass spectrometric analysis. The settings on record: TDE = time-dependent effect. The gist of the method: (§1)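 LgtC stock without DTT activation, diluted in 13 mM HEPES pH 7.0, incubated with inhibitor (100 or 50 µM, added in DMSO; 10% final DMSO) for 20 min at 30 °C; samples injected directly for electrospray MS to detect protein-inhibitor adducts.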

For assay [7], the system named is Neisseria meningitidis. Nature of the assay: Binding affinity to Neisseria meningitidis alpha-1,4-galactosyltransferase assessed as covalent-enzyme adduct formation at 100 uM after 20 mins by mass spectroscopy. Conditions: 50 uM, in the assay text read “at 50 uM” for “at 100 uM”. An outline of the steps: as §1
For assay [8], the system named is Neisseria meningitidis. Description: Inhibition of Neisseria meningitidis alpha-1,4-galactosyltransferase assessed as rate constant for enzyme activity at 3 uM using lactose as substrate preincubated with substrate measured after 20 mins in presence of UDP-Gal. An outline of the steps:
(§2)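 Activity measured at a series of inhibitor concentrations (0.5-200 µM range overall) after pre-incubation with LgtC for 0, 5, 10, 20 and 30 min, using the pre-incubation protocols (lactose 2 mM, UDP-Gal 28 µM, 20 min at 30 °C, malachite green); % of DMSO control plotted semi-logarithmically versus pre-incubation time to give kobs; kobs versus concentration gave Ki and kinact; triplicate.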

For assay [9], the system named is Neisseria meningitidis. Description: Inhibition of Neisseria meningitidis alpha-1,4-galactosyltransferase assessed as consumption of donor UDP-Gal by measuring turnover rate at 0.1 to 50 uM using lactose as substrate preincubated for 10 mins followed by lactose and UDP-Gal addition measured after 20 mins by malachite green dye-based assay relative to total UDP-Gal used. An outline of the steps: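 Enzyme (DTT-activated) with MnCl2 5 mM, CIP 10 U/mL, lysozyme 1 mg/mL, 0.01% Triton, 13 mM HEPES pH 7.0 and inhibitor in DMSO (10% final) pre-incubated 10 min at 30 °C before UDP-Gal (28 µM) plus lactose (2 mM) added; 20 min at 30 °C; UDP read by malachite green at 620 nm versus UDP standard curve, background-corrected; triplicate.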

Assay [10] has as its system Neisseria meningitidis. Nature of the assay: Binding affinity to Neisseria meningitidis alpha-1,4-galactosyltransferase assessed as covalent-enzyme adduct formation at 50 uM after 20 mins by mass spectroscopy. Conditions: 100 uM, in the assay text read “at 100 uM” for “at 50 uM”. The gist of the method: as §1
Assay [11] relates to Neisseria meningitidis. Description: Inhibition of Neisseria meningitidis alpha-1,4-galactosyltransferase assessed as rate constant for enzyme activity at 200 uM using lactose as substrate preincubated with substrate measured after 20 mins in presence of UDP-Gal. The gist of the method: as §2
Assay [12] concerns Neisseria meningitidis. Nature of the assay: Inhibition of Neisseria meningitidis alpha-1,4-galactosyltransferase assessed as consumption of donor UDP-Gal by measuring turnover rate at 0.1 to 100 uM using lactose as substrate preincubated for 20 mins followed by lactose and UDP-Gal addition measured after 20 mins by malachite green dye-based assay relative to total UDP-Gal used.

Assay [13] relates to Neisseria meningitidis. Description: Inhibition of Neisseria meningitidis alpha-1,4-galactosyltransferase assessed as consumption of donor UDP-Gal by measuring turnover rate at 0.1 to 100 uM using lactose as substrate preincubated for 5 mins followed by lactose and UDP-Gal addition measured after 20 mins by malachite green dye-based assay relative to total UDP-Gal used.
The subject of assay [14] is Neisseria meningitidis. Description: Inhibition of Neisseria meningitidis alpha-1,4-galactosyltransferase assessed as rate constant for enzyme activity at 15 uM using lactose as substrate preincubated with substrate measured after 20 mins in presence of UDP-Gal. An outline of the steps:
as §2

The subject of assay [15] is Neisseria meningitidis. Nature of the assay: Inhibition of Neisseria meningitidis alpha-1,4-galactosyltransferase assessed as consumption of donor UDP-Gal by measuring turnover rate at 0.1 to 100 uM using lactose as substrate preincubated for 60 mins followed by lactose and UDP-Gal addition measured after 20 mins by malachite green dye-based assay relative to total UDP-Gal used.

In assay [16] the test system is Neisseria meningitidis. Description: Inhibition of Neisseria meningitidis alpha-1,4-galactosyltransferase assessed as rate constant for enzyme activity at 100 uM using lactose as substrate preincubated with substrate measured after 20 mins in presence of UDP-Gal. An outline of the steps:
as §2

Assay [17] concerns Neisseria meningitidis. Description: Inhibition of Neisseria meningitidis alpha-1,4-galactosyltransferase assessed as consumption of donor UDP-Gal by measuring turnover rate at 0.1 to 100 uM using lactose as substrate preincubated for 180 mins followed by lactose and UDP-Gal addition measured after 20 mins by malachite green dye-based assay relative to total UDP-Gal used.
Assay [18] relates to Neisseria meningitidis. Description: Binding affinity to Neisseria meningitidis alpha-1,4-galactosyltransferase assessed as covalent adduct formation at 100 uM after 20 mins by mass spectrometric analysis. The settings on record: TDE = time-dependent effect. An outline of the steps: as §1
Assay [19] has as its system Neisseria meningitidis. Description: Inhibition of Neisseria meningitidis alpha-1,4-galactosyltransferase assessed as rate constant for enzyme activity at 6 uM using lactose as substrate preincubated with substrate measured after 20 mins in presence of UDP-Gal. An outline of the steps:
as §2

In assay [20] the target is Intestinal-type alkaline phosphatase (Bos taurus) (UniProt P19111). Nature of the assay: Inhibition of calf intestinal alkaline […] at 0.1 to 100 uM using UDP as substrate after 20 mins by malachite green dye-based assay.
Sequence of Intestinal-type alkaline phosphatase (Bos taurus) (P19111 20-506 limits assumed): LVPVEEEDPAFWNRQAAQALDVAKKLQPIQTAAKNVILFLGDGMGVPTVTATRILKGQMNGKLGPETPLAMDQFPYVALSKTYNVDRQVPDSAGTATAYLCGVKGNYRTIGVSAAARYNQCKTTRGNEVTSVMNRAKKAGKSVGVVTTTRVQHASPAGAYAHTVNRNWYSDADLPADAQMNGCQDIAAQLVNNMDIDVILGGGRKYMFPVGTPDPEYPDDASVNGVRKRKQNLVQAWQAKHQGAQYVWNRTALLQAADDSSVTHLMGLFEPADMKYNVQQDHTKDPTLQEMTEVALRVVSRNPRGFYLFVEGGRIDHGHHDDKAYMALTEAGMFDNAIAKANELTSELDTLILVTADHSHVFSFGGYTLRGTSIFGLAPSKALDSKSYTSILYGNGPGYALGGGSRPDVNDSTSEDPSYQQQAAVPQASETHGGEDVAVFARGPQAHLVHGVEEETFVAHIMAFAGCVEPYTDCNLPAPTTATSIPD

For `COc1ccc(/C=C2\C(=O)N(c3ccccc3)N=C2C(F)(F)F)cc1Br`, the inhibition in the assay on Neisseria meningitidis [1] came out at 32%; in the assay on Neisseria meningitidis [2], 32%; with Neisseria meningitidis [3], 32%; in the assay with Neisseria meningitidis [4], 30%; in the assay with Neisseria meningitidis [5] it was 39%; with Neisseria meningitidis [9], 46%. Moreover, the Activity result in the assay on Neisseria meningitidis [6] was “Tde”. Moreover, the result with Neisseria meningitidis [7] was Active. Also, the K with Neisseria meningitidis [8] amounted to 0.025 min⁻¹.
Consider `O=C1/C(=C\c2cccc(OCc3ccccc3)c2)C(C(F)(F)F)=NN1c1ccccc1`, for which, in the assay on Neisseria meningitidis [10], the result was Active. The K was 0.079 min⁻¹ in the assay with Neisseria meningitidis [11], 0.021 min⁻¹ in the assay with Neisseria meningitidis [14], 0.072 min⁻¹ in the assay with Neisseria meningitidis [16] and 0.01 min⁻¹ in the assay on Neisseria meningitidis [19]. The inhibition was 27% with Neisseria meningitidis [12], 30% in the assay on Neisseria meningitidis [13], 29% in the assay with Neisseria meningitidis [15] and 19% with Neisseria meningitidis [17]. Moreover, the Activity entry in the assay with Neisseria meningitidis [18] was “Tde”. Moreover, the inhibition result in assay [20] was “inactive”.

Broadly, the inhibition is the percentage by which the read-out fell short of the control.

The values above are taken from ChEMBL document CHEMBL4052634, “Covalent inhibitors of LgtC: A blueprint for the discovery of non-substrate-like inhibitors for bacterial glycosyltransferases” (Bioorg Med Chem, 2017).
